# Assay results from ChEMBL document CHEMBL4402600, “Discovery of a Dual Tubulin Polymerization and Cell Division Cycle 20 Homologue Inhibitor via Structural Modification on Apcin” (J Med Chem, 2020).
# pIC50: −log10 of the molar value.
# What was measured:
# Assay type in all cases: functional, cell-based
# [1] = test system: A-375; assay: Cytotoxicity in human A375 cells assessed as reduction in cell viability incubated for 48 hrs by MTT assay; conditions: A-375, 48 h
# In short: (§1)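 Cells grown at 37°C, 5% CO₂ (HepG2, OVCAR-3, Caov-3 in DMEM + 10% FBS; A549, HeLa, A375, MCF-7 in RPMI 1640 + 10% FBS). Seeded at 4-5×10³/well in triplicate, adhered overnight, exposed to 0.03–300 μM (DMSO <0.1%) for 48 h. MTT added for 4 h, formazan dissolved in DMSO, absorbance read. IC50 from dose–response curves, mean ± SD of at least three independent experiments.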
# [2] = test system: HeLa; assay: Cytotoxicity in human HeLa cells assessed as reduction in cell viability incubated for 48 hrs by MTT assay; in short: as §1
# [3] = test system: MCF7; assay: Cytotoxicity in human MCF7 cells assessed as reduction in cell viability incubated for 48 hrs by MTT assay; conditions: MCF7, 48 h; in short: as §1
# [4] = test system: HepG2; assay: Cytotoxicity in human HepG2 cells assessed as reduction in cell viability incubated for 48 hrs by MTT assay; conditions: HepG2, 48 h; in short: as §1
# [5] = test system: Caov-3 cell line; assay: Cytotoxicity in human Caov3 cells assessed as reduction in cell viability incubated for 48 hrs by MTT assay; conditions: Caov-3, 48 h; in short: as §1
# [6] = test system: OVCAR-3; assay: Cytotoxicity in human OVCAR3 cells assessed as reduction in cell viability incubated for 48 hrs by MTT assay; conditions: OVCAR-3, 48 h; in short: as §1
# [7] = test system: A549; assay: Cytotoxicity in human A549 cells assessed as reduction in cell viability incubated for 48 hrs by MTT assay; conditions: A549, 48 h; in short: as §1
Compound,pIC50 [1],pIC50 [2],pIC50 [3],pIC50 [4],pIC50 [5],pIC50 [6],pIC50 [7]
Cc1ncc([N+](=O)[O-])n1CCOC(=O)NC(n1cnc2c(N(C)C)ncnc21)C(Cl)(Cl)Cl (stereo not given),4.56,3.80,< 3.52,< 3.52,3.58,< 3.52,3.72
Nc1nc(F)nc2c1ncn2C(NC(=O)OCCc1ccccn1)C(Cl)(Cl)Cl (stereo not given),6.40,5.52,6.00,6.00,5.96,6.10,5.46
Cc1ncc([N+](=O)[O-])n1CCOC(=O)NC(n1cnc2c(N)nc(Cl)nc21)C(Cl)(Cl)Cl (stereo not given),3.61,3.66,< 3.52,5.14,3.84,3.88,3.80
CCOC(=O)NC(n1cnc2c(N)nc(Cl)nc21)C(Cl)(Cl)Cl (stereo not given),3.90,3.82,4.06,4.23,4.03,3.88,4.22
Cc1ncc([N+](=O)[O-])n1CCOC(=O)NC(n1cnc2c(N)nc(N)nc21)C(Cl)(Cl)Cl (stereo not given),3.77,3.92,< 3.52,4.71,< 3.52,< 3.52,< 3.52
Cc1ncc([N+](=O)[O-])n1CCOC(=O)NC(n1cnc2c(Cl)ncnc21)C(Cl)(Cl)Cl (stereo not given),< 3.52,< 3.52,< 3.52,< 3.52,< 3.52,< 3.52,< 3.52
Cc1ncc([N+](=O)[O-])n1CCOC(=O)NC(Nc1nc(Cl)c(N)c(Cl)n1)C(Cl)(Cl)Cl (stereo not given),4.85,4.76,4.69,4.59,4.72,4.68,4.50
Cc1ncc([N+](=O)[O-])n1CCOC(=O)NC(n1cnc2ccccc21)C(Cl)(Cl)Cl (stereo not given),< 3.52,3.67,< 3.52,< 3.52,< 3.52,< 3.52,< 3.52
Nc1nc(N)c2ncn(C(NC(=O)OCCN3CCOCC3)C(Cl)(Cl)Cl)c2n1 (stereo not given),4.02,4.32,3.90,5.07,4.98,4.94,4.33
O=C(NC(Nc1ncnc2c1cnn2C(NC(=O)OCCc1ccccn1)C(Cl)(Cl)Cl)C(Cl)(Cl)Cl)OCCc1ccccn1 (stereo not given),< 3.52,3.96,3.79,4.09,3.83,< 3.52,4.27
Cc1ncc([N+](=O)[O-])n1CCOC(=O)NC(n1cnc2c(OCc3ccccc3)nc(N)nc21)C(Cl)(Cl)Cl (stereo not given),< 3.52,< 3.52,4.05,4.15,< 3.52,< 3.52,3.83
Cc1ncc([N+](=O)[O-])n1CCOC(=O)NC(n1cnc2c(NC(=O)c3ccccc3)ncnc21)C(Cl)(Cl)Cl (stereo not given),< 3.52,< 3.52,< 3.52,< 3.52,< 3.52,3.65,3.61
Cc1ncc([N+](=O)[O-])n1CCOC(=O)NC(Nc1nccc(N)n1)C(Cl)(Cl)Cl (stereo not given),< 3.52,< 3.52,< 3.52,< 3.52,< 3.52,< 3.52,< 3.52
Nc1ncnc2c1cnn2C(NC(=O)OCCN1CCOCC1)C(Cl)(Cl)Cl (stereo not given),5.92,> 5.00,4.71,4.71,6.00,6.10,4.87
Nc1nc(N)c2ncn(C(NC(=O)OCCc3ccccn3)C(Cl)(Cl)Cl)c2n1 (stereo not given),3.52,3.66,3.87,4.55,4.53,4.51,3.57
Cc1ncc([N+](=O)[O-])n1CCOC(=O)NC(n1cnc2c(NCc3ccccc3)ncnc21)C(Cl)(Cl)Cl (stereo not given),< 3.52,4.14,4.02,4.48,< 3.52,3.61,3.83
Nc1nc(Cl)nc2c1ncn2C(NC(=O)OCc1ccccc1)C(Cl)(Cl)Cl (stereo not given),< 3.52,< 3.52,3.86,< 3.52,4.19,4.42,4.11
Cn1c([N+](=O)[O-])cnc1COC(=O)NC(n1cnc2c(N)nc(Cl)nc21)C(Cl)(Cl)Cl (stereo not given),5.92,4.29,4.27,4.36,4.19,4.15,4.21

Compound,pIC50 [1],pIC50 [2],pIC50 [3],pIC50 [4],pIC50 [5],pIC50 [6],pIC50 [7]
Cc1ncc([N+](=O)[O-])n1CCOC(=O)NC(Nc1cc2ccccc2cn1)C(Cl)(Cl)Cl (stereo not given),4.90,4.41,3.85,4.59,4.02,3.96,4.07
Cc1ncc([N+](=O)[O-])n1CCOC(=O)NC(n1cnc2c(Cl)nc(N)nc21)C(Cl)(Cl)Cl (stereo not given),< 3.52,4.24,< 3.52,< 3.52,< 3.52,< 3.52,< 3.52
COc1ccnc(NC(NC(=O)OCCn2c([N+](=O)[O-])cnc2C)C(Cl)(Cl)Cl)n1 (stereo not given),4.36,3.89,3.73,4.10,3.80,3.70,3.58
CC(=O)Nc1nc2c(ncn2C(NC(=O)OCCn2c([N+](=O)[O-])cnc2C)C(Cl)(Cl)Cl)c(=O)[nH]1 (stereo not given),< 3.52,< 3.52,< 3.52,< 3.52,< 3.52,< 3.52,< 3.52
Cc1ncc([N+](=O)[O-])n1CCOC(=O)NC(n1cnc2c(Cl)nc(F)nc21)C(Cl)(Cl)Cl (stereo not given),3.92,< 3.52,4.21,4.26,< 3.52,< 3.52,< 3.52
Cc1ncc([N+](=O)[O-])n1CCOC(=O)NC(n1cnc2c(N)ncnc21)C(Cl)(Cl)Cl (stereo not given),3.74,< 3.52,< 3.52,< 3.52,< 3.52,< 3.52,< 3.52
CCOC(=O)NC(n1cnc2c(N)nc(F)nc21)C(Cl)(Cl)Cl (stereo not given),5.74,6.05,6.10,5.85,6.22,6.30,6.30
Cn1c([N+](=O)[O-])cnc1COC(=O)NC(n1cnc2c(N)nc(F)nc21)C(Cl)(Cl)Cl (stereo not given),5.57,6.70,5.82,5.42,6.52,6.22,6.30
Cc1ncc([N+](=O)[O-])n1CCOC(=O)NC(Nc1nccc(=O)[nH]1)C(Cl)(Cl)Cl (stereo not given),< 3.52,< 3.52,< 3.52,< 3.52,< 3.52,< 3.52,< 3.52
Cc1ncc([N+](=O)[O-])n1CCOC(=O)NC(Nc1nccc(Cl)n1)C(Cl)(Cl)Cl (stereo not given),4.70,< 3.52,< 3.52,< 3.52,< 3.52,< 3.52,4.02
Cc1ccnc(NC(NC(=O)OCCn2c([N+](=O)[O-])cnc2C)C(Cl)(Cl)Cl)n1 (stereo not given),4.43,4.02,3.82,4.51,3.81,3.78,4.56
Cc1ncc([N+](=O)[O-])n1CCOC(=O)NC(n1cnc2c(Cl)nc(Cl)nc21)C(Cl)(Cl)Cl (stereo not given),4.16,3.85,3.66,4.26,3.65,3.79,4.14
O=C(NC(n1ncc2c(O)ncnc21)C(Cl)(Cl)Cl)OCCc1ccccn1 (stereo not given),< 3.52,< 3.52,< 3.52,3.57,< 3.52,< 3.52,< 3.52
Cc1ncc([N+](=O)[O-])n1CCOC(=O)NC(Nc1nc(Cl)cc(Cl)n1)C(Cl)(Cl)Cl (stereo not given),5.09,4.81,4.49,4.63,4.65,4.77,4.31
Cc1ncc([N+](=O)[O-])n1CCOC(=O)NC(Nc1nccc2ccccc12)C(Cl)(Cl)Cl (stereo not given),4.43,< 3.52,< 3.52,4.33,4.09,4.21,< 3.52
Cc1c(Cl)nc(NC(NC(=O)OCCn2c([N+](=O)[O-])cnc2C)C(Cl)(Cl)Cl)nc1Cl (stereo not given),4.92,4.57,3.94,4.87,4.51,4.60,3.73
Cc1ncc([N+](=O)[O-])n1CCOC(=O)NC(Nc1ccc2ccccc2n1)C(Cl)(Cl)Cl (stereo not given),4.85,5.04,4.00,4.64,4.14,4.05,4.32
